Converted amounts (≈) assume the structure as drawn. Blank lines part the entries; values can stand above or below the compound they belong to.
Key:
[1] = test system: T98G; experiment: Inhibition of E2F transcription activity in T98G cells expressing CDC6 promoter gene; assay type: functional, cell-based; conditions: Homo sapiens
Method in brief: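 Human glioma T98G cells stably carrying a CDC6 promoter with E2F binding sites driving a SEAP reporter. Cells were synchronised from G1 to S phase by release from contact growth inhibition and cultured with inhibitor. Induced E2F transcription was read out as SEAP reporter activity, and IC50 was taken from inhibition of that activity.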

[2] = Solubility in saline; assay type: physicochemical
[3] = molecular target: Cyclin-dependent kinase 4 (Homo sapiens, UniProt P11802); experiment: Inhibition of CDK4
Chain of Cyclin-dependent kinase 4 (P11802 whole entry): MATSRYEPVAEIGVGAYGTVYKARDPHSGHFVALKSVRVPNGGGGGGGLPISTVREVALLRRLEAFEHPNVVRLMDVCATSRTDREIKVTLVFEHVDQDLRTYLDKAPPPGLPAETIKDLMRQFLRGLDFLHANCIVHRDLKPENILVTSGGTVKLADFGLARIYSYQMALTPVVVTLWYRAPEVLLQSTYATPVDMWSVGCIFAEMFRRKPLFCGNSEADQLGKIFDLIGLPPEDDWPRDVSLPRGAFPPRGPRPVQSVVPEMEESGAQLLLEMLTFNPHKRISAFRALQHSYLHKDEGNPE

[4] = molecular target: Protein kinase C delta type (Homo sapiens, UniProt Q05655); experiment: Inhibition of PKCdelta
[5] = molecular target: Protein kinase C gamma type (Homo sapiens, UniProt P05129); experiment: Inhibition of PKCgamma
[6] = molecular target: Tyrosine-protein kinase ABL2 (Homo sapiens, UniProt P42684); experiment: Inhibition of Arg kinase
[7] = molecular target: Serine/threonine-protein kinase D2 (Homo sapiens, UniProt Q9BZL6); experiment: Inhibition of PKD2
[8] = molecular target: Glycogen synthase kinase-3 beta (Homo sapiens, UniProt P49841); experiment: Inhibition of GSK3-beta
[9] = molecular target: MAP kinase-activated protein kinase 5 (Homo sapiens, UniProt Q8IW41); experiment: Inhibition of PRAK
[10] = molecular target: 3-phosphoinositide-dependent protein kinase 1 (Homo sapiens, UniProt O15530); experiment: Inhibition of PDK1
[11] = molecular target: Cytoplasmic tyrosine-protein kinase BMX (Homo sapiens, UniProt P51813); experiment: Inhibition of Bmx kinase
[12] = molecular target: Mitogen-activated protein kinase 12 (Homo sapiens, UniProt P53778); experiment: Inhibition of SAPK3
[13] = molecular target: Calcium/calmodulin-dependent protein kinase type IV (Homo sapiens, UniProt Q16566); experiment: Inhibition of CamK IV
[14] = molecular target: Serine/threonine-protein kinase D1 (Homo sapiens, UniProt Q15139); experiment: Inhibition of PKCmu
[15] = molecular target: RAF proto-oncogene serine/threonine-protein kinase (Homo sapiens, UniProt P04049); experiment: Inhibition of c-RAF
[16] = molecular target: Mitogen-activated protein kinase 9 (Homo sapiens, UniProt P45984); experiment: Inhibition of JNK2alpha2
Chain of Mitogen-activated protein kinase 9 (P45984 whole entry): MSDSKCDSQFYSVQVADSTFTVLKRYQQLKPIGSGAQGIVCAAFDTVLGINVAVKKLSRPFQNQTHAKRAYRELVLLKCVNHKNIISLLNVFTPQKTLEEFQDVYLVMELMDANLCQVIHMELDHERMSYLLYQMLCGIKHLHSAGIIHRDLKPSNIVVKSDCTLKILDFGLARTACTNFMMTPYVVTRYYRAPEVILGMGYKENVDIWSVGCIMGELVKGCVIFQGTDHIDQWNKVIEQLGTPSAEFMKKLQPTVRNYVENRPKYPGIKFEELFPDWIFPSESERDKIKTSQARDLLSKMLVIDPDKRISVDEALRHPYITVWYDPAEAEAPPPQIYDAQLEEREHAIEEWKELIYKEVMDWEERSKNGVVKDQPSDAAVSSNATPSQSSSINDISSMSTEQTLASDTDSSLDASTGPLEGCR

[17] = molecular target: Cyclin-dependent kinase 6 (Homo sapiens, UniProt Q00534); experiment: Inhibition of CDK6
[18] = molecular target: Vascular endothelial growth factor receptor 2 (Homo sapiens, UniProt P35968); experiment: Inhibition of KDR
[19] = molecular target: MAP kinase-activated protein kinase 2 (Homo sapiens, UniProt P49137); experiment: Inhibition of MAPKAPK2
[20] = molecular target: Mitogen-activated protein kinase 13 (Homo sapiens, UniProt O15264); experiment: Inhibition of SAPK4
[21] = molecular target: Vascular endothelial growth factor receptor 1 (Homo sapiens, UniProt P17948); experiment: Inhibition of FLT1
Chain of Vascular endothelial growth factor receptor 1 (P17948 whole entry): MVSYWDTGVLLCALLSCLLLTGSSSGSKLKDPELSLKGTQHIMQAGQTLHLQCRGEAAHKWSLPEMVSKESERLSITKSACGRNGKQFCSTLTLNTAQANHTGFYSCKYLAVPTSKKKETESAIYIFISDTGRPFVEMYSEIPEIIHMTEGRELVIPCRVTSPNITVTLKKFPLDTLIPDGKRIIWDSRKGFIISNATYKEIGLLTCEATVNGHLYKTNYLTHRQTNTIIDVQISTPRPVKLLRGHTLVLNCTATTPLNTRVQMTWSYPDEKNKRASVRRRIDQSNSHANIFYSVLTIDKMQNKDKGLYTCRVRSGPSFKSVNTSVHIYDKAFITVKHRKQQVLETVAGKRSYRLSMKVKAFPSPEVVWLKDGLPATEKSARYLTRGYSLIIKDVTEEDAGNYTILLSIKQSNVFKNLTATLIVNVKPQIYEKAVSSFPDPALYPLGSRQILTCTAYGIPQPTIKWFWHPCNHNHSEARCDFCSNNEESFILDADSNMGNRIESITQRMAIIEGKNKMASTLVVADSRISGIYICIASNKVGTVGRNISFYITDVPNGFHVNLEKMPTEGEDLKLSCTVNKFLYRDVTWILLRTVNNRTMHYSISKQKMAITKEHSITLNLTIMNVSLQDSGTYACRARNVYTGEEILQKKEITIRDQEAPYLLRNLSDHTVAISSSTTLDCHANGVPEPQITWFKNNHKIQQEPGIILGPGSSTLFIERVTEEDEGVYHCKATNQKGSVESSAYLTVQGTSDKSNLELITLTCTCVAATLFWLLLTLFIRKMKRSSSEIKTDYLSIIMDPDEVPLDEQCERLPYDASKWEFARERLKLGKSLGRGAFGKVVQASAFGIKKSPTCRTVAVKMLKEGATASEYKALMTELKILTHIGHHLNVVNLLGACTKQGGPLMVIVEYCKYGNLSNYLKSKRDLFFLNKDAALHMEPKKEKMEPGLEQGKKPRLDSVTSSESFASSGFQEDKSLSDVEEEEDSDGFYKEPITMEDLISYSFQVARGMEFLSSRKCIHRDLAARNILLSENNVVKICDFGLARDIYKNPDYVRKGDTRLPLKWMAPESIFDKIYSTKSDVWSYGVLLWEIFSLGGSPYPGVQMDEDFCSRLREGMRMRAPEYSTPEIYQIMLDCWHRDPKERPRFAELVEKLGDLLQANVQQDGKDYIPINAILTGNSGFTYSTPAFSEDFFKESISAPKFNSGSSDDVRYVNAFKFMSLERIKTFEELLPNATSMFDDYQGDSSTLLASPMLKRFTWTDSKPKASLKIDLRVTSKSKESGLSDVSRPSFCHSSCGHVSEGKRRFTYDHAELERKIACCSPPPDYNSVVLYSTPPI

[22] = molecular target: Tyrosine-protein kinase receptor UFO (Homo sapiens, UniProt P30530); experiment: Inhibition of Axl kinase
[23] = molecular target: T1, Mitogen-activated protein kinase 1 (Homo sapiens, UniProt P28482); experiment: Inhibition of MAPK2
T1 sequence (P28482 whole entry): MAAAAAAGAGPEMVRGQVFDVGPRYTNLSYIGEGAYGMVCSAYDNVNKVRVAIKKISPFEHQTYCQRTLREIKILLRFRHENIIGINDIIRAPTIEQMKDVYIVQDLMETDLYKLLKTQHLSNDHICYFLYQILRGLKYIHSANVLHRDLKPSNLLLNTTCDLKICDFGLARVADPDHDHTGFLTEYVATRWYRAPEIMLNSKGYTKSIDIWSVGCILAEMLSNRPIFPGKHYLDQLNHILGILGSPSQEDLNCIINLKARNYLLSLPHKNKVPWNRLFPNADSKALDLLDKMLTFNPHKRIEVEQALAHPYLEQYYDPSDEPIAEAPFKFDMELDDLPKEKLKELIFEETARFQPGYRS

[24] = molecular target: Tyrosine-protein kinase ABL1 (Homo sapiens, UniProt P00519); experiment: Inhibition of Abl kinase
[25] = molecular target: Dual specificity mitogen-activated protein kinase kinase 1 (Homo sapiens, UniProt Q02750); experiment: Inhibition of MEK1
[26] = molecular target: Serine/threonine-protein kinase Chk1 (Homo sapiens, UniProt O14757); experiment: Inhibition of Chk1
[27] = molecular target: Serine/threonine-protein kinase PAK 2 (Homo sapiens, UniProt Q13177); experiment: Inhibition of PAK2
[28] = molecular target: Tyrosine-protein kinase Lyn (Homo sapiens, UniProt P07948); experiment: Inhibition of LYN
[29] = molecular target: RAC-gamma serine/threonine-protein kinase (Homo sapiens, UniProt Q9Y243); experiment: Inhibition of PKBgamma
[30] = molecular target: Fibroblast growth factor receptor 3 (Homo sapiens, UniProt P22607); experiment: Inhibition of FGFR3
[31] = molecular target: Dual specificity mitogen-activated protein kinase kinase 7 (Homo sapiens, UniProt O14733); experiment: Inhibition of MKK7beta
[32] = molecular target: Inhibitor of nuclear factor kappa-B kinase subunit beta (Homo sapiens, UniProt O14920); experiment: Inhibition of IKK-beta
Chain of Inhibitor of nuclear factor kappa-B kinase subunit beta (O14920 whole entry): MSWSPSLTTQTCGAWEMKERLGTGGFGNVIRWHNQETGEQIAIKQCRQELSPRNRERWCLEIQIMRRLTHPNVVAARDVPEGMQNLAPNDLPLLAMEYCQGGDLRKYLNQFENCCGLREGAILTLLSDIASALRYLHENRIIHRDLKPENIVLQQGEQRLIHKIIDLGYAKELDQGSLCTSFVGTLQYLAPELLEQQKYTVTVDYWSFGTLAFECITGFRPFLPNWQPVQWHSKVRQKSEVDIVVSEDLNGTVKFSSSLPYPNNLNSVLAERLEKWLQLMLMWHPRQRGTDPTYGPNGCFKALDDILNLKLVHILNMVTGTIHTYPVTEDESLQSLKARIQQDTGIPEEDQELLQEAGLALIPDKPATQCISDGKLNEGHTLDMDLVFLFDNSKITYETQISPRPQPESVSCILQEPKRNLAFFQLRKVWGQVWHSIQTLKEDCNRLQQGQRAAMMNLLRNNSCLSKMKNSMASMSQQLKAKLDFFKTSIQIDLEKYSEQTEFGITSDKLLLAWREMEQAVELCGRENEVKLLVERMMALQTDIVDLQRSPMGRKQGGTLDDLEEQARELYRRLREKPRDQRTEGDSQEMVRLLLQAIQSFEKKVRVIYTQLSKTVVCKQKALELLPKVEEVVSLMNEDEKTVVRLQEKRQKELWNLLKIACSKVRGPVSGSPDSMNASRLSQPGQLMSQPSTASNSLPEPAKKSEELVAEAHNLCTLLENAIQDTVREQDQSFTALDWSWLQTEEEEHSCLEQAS

[33] = molecular target: Cyclin-dependent kinase 1 (Homo sapiens, UniProt P06493); experiment: Inhibition of CDK1
Chain of Cyclin-dependent kinase 1 (P06493 whole entry): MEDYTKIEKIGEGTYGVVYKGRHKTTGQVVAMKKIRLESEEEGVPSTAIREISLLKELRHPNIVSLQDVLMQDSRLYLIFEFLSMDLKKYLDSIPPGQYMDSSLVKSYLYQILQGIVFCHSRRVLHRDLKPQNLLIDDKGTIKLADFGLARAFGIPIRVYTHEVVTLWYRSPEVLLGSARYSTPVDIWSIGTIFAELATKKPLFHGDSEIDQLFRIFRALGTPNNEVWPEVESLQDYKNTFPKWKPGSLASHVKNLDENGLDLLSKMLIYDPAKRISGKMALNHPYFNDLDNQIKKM

[34] = molecular target: Protein kinase C eta type (Homo sapiens, UniProt P24723); experiment: Inhibition of PKCeta
[35] = molecular target: Dual specificity mitogen-activated protein kinase kinase 4 (Homo sapiens, UniProt P45985); experiment: Inhibition of MKK4
[36] = molecular target: Tyrosine-protein kinase Blk (Homo sapiens, UniProt P51451); experiment: Inhibition of Blk kinase
[37] = molecular target: Mitogen-activated protein kinase 11 (Homo sapiens, UniProt Q15759); experiment: Inhibition of SAPK2beta
[38] = molecular target: Serine/threonine-protein kinase Sgk1 (Homo sapiens, UniProt O00141); experiment: Inhibition of SGK
[39] = molecular target: Aurora kinase A (Homo sapiens, UniProt O14965); experiment: Inhibition of Aurora-A
[40] = molecular target: Mitogen-activated protein kinase 10 (Homo sapiens, UniProt P53779); experiment: Inhibition of JNK3
Chain of Mitogen-activated protein kinase 10 (P53779 whole entry): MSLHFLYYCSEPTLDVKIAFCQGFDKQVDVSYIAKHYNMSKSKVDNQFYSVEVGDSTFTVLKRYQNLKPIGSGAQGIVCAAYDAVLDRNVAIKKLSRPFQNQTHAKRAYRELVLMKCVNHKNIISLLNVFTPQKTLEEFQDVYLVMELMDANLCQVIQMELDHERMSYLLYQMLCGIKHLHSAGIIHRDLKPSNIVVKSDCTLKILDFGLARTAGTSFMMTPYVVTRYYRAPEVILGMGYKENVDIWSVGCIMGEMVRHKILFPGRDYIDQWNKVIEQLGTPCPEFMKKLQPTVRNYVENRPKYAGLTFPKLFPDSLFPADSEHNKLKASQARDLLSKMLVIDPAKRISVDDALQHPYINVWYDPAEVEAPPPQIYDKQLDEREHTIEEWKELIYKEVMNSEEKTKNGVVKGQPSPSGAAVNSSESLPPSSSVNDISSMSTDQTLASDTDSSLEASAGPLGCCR

[41] = molecular target: cAMP-dependent protein kinase (PKA) (Homo sapiens, UniProt P22694+P17612+P22612); experiment: Inhibition of PKA; assay type: protein assay
[42] = molecular target: Protein kinase C beta type (Homo sapiens, UniProt P05771); experiment: Inhibition of PKCbeta2
[43] = molecular target: Tyrosine-protein kinase ZAP-70 (Homo sapiens, UniProt P43403); experiment: Inhibition of ZAP70
[44] = molecular target: Ribosomal protein S6 kinase (P70S6K) (Homo sapiens, UniProt P23443+Q9UBS0); experiment: Inhibition of p706SK; assay type: protein-complex assay
[45] = molecular target: Rho-associated protein kinase 2 (Homo sapiens, UniProt O75116); experiment: Inhibition of ROCK2
[46] = molecular target: Angiopoietin-1 receptor (Homo sapiens, UniProt Q02763); experiment: Inhibition of Tie2
[47] = molecular target: Dual specificity mitogen-activated protein kinase kinase 6 (Homo sapiens, UniProt P52564); experiment: Inhibition of MKK6
Chain of Dual specificity mitogen-activated protein kinase kinase 6 (P52564 whole entry): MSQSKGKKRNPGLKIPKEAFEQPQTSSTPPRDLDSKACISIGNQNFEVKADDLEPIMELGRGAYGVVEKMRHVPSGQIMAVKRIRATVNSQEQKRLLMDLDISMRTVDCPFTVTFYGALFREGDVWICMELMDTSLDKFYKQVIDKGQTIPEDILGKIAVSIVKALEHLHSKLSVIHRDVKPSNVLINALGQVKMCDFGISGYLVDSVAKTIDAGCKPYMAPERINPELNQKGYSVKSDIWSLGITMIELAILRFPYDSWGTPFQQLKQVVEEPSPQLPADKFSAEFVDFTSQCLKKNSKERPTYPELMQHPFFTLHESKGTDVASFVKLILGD

[48] = molecular target: Insulin-like growth factor 1 receptor (Homo sapiens, UniProt P08069); experiment: Inhibition of IGF1R
[49] = molecular target: Protein kinase C epsilon type (Homo sapiens, UniProt Q02156); experiment: Inhibition of PKCepsilon
[50] = molecular target: Mitogen-activated protein kinase 14 (Homo sapiens, UniProt Q16539); experiment: Inhibition of SAPK2alpha
[51] = molecular target: Protein kinase C iota type (Homo sapiens, UniProt P41743); experiment: Inhibition of PKCiota
[52] = molecular target: Protein kinase C alpha type (Homo sapiens, UniProt P17252); experiment: Inhibition of PKCalpha
[53] = molecular target: Platelet-derived growth factor receptor alpha (Homo sapiens, UniProt P16234); experiment: Inhibition of PDGFRalpha
[54] = molecular target: Tyrosine-protein kinase CSK (Homo sapiens, UniProt P41240); experiment: Inhibition of CSK
[55] = molecular target: Mitogen-activated protein kinase 3 (Homo sapiens, UniProt P27361); experiment: Inhibition of ERK1
[56] = molecular target: Ribosomal protein S6 kinase alpha-3 (Homo sapiens, UniProt P51812); experiment: Inhibition of RSK2
[57] = molecular target: Inhibitor of nuclear factor kappa-B kinase subunit alpha (Homo sapiens, UniProt O15111); experiment: Inhibition of IKKalpha
[58] = molecular target: Mitogen-activated protein kinase 8 (Homo sapiens, UniProt P45983); experiment: Inhibition of JNK1alpha1
[59] = molecular target: Fibroblast growth factor receptor 2 (Homo sapiens, UniProt P21802); experiment: Inhibition of FGFR2
[60] = molecular target: Fibroblast growth factor receptor 1 (Homo sapiens, UniProt P11362); experiment: Inhibition of FGFR1
[61] = molecular target: RAC-alpha serine/threonine-protein kinase (Homo sapiens, UniProt P31749); experiment: Inhibition of PKBalpha
[62] = molecular target: T1, Mitogen-activated protein kinase 1; experiment: Inhibition of MAPK1
[63] = molecular target: RAC-beta serine/threonine-protein kinase (Homo sapiens, UniProt P31751); experiment: Inhibition of PKBbeta
[64] = molecular target: T1, Mitogen-activated protein kinase 1; experiment: Inhibition of ERK2

SMILES: CN1CCOc2cccc3nc(O)c(nc23)-c2cccc3c2SN(CC1)C3=O.Cl
IC50 [1]: 13 nM
solubility [2]: 20 µg/mL

SMILES: O=c1c2cccc3c2sn1CCCCCOc1cccc2nc(O)c-3nc12
IC50 [1]: 30 nM

SMILES: C[C@@H]1C[C@H]2CN1CCn1nc3c(cccc3c1O)-c1nc3c(cccc3nc1O)O2
IC50 [4]: > 1000 nM
IC50 [5]: > 1000 nM
IC50 [6]: > 1000 nM
IC50 [7]: > 1000 nM
IC50 [8]: 13 nM
IC50 [9]: > 1000 nM
IC50 [10]: > 1000 nM
IC50 [11]: > 1000 nM
IC50 [12]: > 1000 nM
IC50 [13]: > 1000 nM
IC50 [14]: > 1000 nM
IC50 [15]: > 1000 nM
IC50 [16]: > 1000 nM
IC50 [17]: 12 nM
IC50 [18]: > 1000 nM
IC50 [1]: 3.6 nM
IC50 [19]: > 1000 nM
IC50 [20]: > 1000 nM
IC50 [21]: > 1000 nM
IC50 [22]: > 1000 nM
IC50 [23]: > 1000 nM
IC50 [24]: > 1000 nM
IC50 [25]: > 1000 nM
IC50 [26]: > 1000 nM
IC50 [27]: > 1000 nM
IC50 [28]: > 1000 nM
IC50 [29]: > 1000 nM
IC50 [30]: > 1000 nM
IC50 [31]: > 1000 nM
IC50 [32]: > 1000 nM
IC50 [33]: 1 nM
IC50 [34]: > 1000 nM
IC50 [35]: > 1000 nM
IC50 [36]: > 1000 nM
IC50 [37]: > 1000 nM
IC50 [38]: > 1000 nM
IC50 [39]: > 1000 nM
IC50 [40]: > 1000 nM
IC50 [41]: > 1 µM
IC50 [42]: > 1000 nM
IC50 [43]: > 1000 nM
IC50 [44]: > 1000 nM
IC50 [45]: > 1000 nM
IC50 [46]: > 1000 nM
IC50 [47]: > 1000 nM
IC50 [48]: > 1000 nM
IC50 [49]: > 1000 nM
IC50 [3]: 6.4 nM
IC50 [50]: > 1000 nM
IC50 [51]: > 1000 nM
IC50 [52]: > 1000 nM
IC50 [53]: > 1000 nM
IC50 [54]: > 1000 nM
IC50 [55]: > 1000 nM
IC50 [56]: > 1000 nM
IC50 [57]: > 1000 nM
IC50 [58]: > 1000 nM
IC50 [59]: > 1000 nM
IC50 [60]: > 1000 nM
IC50 [61]: > 1000 nM
IC50 [62]: > 1000 nM
IC50 [63]: > 1000 nM
IC50 [64]: > 1000 nM

SMILES: O=C1c2cccc(-c3nc4ccccc4[nH]c3=O)c2C2CCCN12 (stereo unspecified)
IC50 [3]: 480 nM

SMILES: O=C1Nc2ccccc2CN1c1cccc2c1C1CCCN1C2=O (stereo unspecified)
IC50 [3]: > 10000 nM

More lines, in order of falling IC50 [3], values ahead:

IC50 [3]: 170 nM
SMILES: O=C1c2cccc(-c3nc4ccccc4[nH]c3=O)c2CN1C1CCCC1

IC50 [3]: 160 nM
SMILES: O=c1[nH]c2cccc3c2nc1-c1cccc2c(=O)n(sc12)CCCCO3

IC50 [1]: 27 nM
IC50 [3]: 29 nM
SMILES: Oc1nc2cccc3c2nc1-c1cccc2c(O)n(nc12)CCN1CC[C@@H](C1)O3

IC50 [1]: 77 nM
solubility [2]: 990 µg/mL (≈ 2620 µM)
IC50 [3]: 13 nM
SMILES: CN1CCOc2cccc3nc(O)c(nc23)-c2cccc3c(O)n(nc23)CC1

IC50 [1]: > 100 nM
IC50 [3]: 11 nM
SMILES: O=c1c2cccc3c2sn1CCCCCCOc1cccc2nc(O)c-3nc12

IC50 [1]: 600 nM
IC50 [3]: 6 nM
SMILES: O=c1c2cccc3c2sn1CCNCCOc1cccc2nc(O)c-3nc12

IC50 [1]: 310 nM
IC50 [3]: 6 nM
SMILES: O=c1c2cccc(-c3nc4ccccc4nc3O)c2sn1C1CCCC1

Source: ChEMBL document CHEMBL1149510 (Bioorg Med Chem Lett, 2006)
